Test results published in ChEMBL document CHEMBL5036324 (J Med Chem, 2021).
The source made the active and inactive calls. No cut-off for these calls is given here.

What was measured:
[1] = biological target: T1, TLR7 and TLR8 (Homo sapiens) (UniProt Q9NYK1+Q9NR97); assay: Agonist activity at human TLR7/8 expressed in human PBMC cells assessed as induction of TNFalpha production by measuring concentration required to induce maximal response incubated for 12 hrs by multiplexed immunoassay; format: cell-based; conditions: filed as agonist
Summary of the method: (§1)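 Healthy-volunteer PBMCs from a single donor were isolated by Ficoll−Hypaque gradient and plated at 2.0 × 10⁶ cells/mL. They were stimulated for 12 h with escalating compound concentrations. Supernatants were assayed in duplicate on a 41-analyte magnetic bead cytokine/chemokine panel read by Luminex. EC_max is the concentration giving maximal cytokine induction.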

[2] = biological target: T1, TLR7 and TLR8 (Homo sapiens); assay: Agonist activity at human TLR7/8 expressed in human PBMC cells assessed as induction of IL-1beta production by measuring concentration required to induce maximal response incubated for 12 hrs by multiplexed immunoassay; format: cell-based; conditions: filed as agonist; summary of the method: as §1
[3] = biological target: T1, TLR7 and TLR8 (Homo sapiens); assay: Agonist activity at human TLR7/8 expressed in human PBMC cells assessed as induction of IL-6 production by measuring concentration required to induce maximal response incubated for 12 hrs by multiplexed immunoassay; format: cell-based; conditions: filed as agonist; summary of the method: as §1
[4] = biological target: T1, TLR7 and TLR8 (Homo sapiens); assay: Agonist activity at human TLR7/8 expressed in human PBMC cells assessed as induction of IL-8 production by measuring concentration required to induce maximal response incubated for 12 hrs by multiplexed immunoassay; format: cell-based; conditions: filed as agonist; summary of the method: as §1
[5] = biological target: T1, TLR7 and TLR8 (Homo sapiens); assay: Agonist activity at human TLR7/8 expressed in human PBMC cells assessed as induction of IL-10 production by measuring concentration required to induce maximal response incubated for 12 hrs by multiplexed immunoassay; format: cell-based; conditions: filed as agonist; summary of the method: as §1
[6] = biological target: T1, TLR7 and TLR8 (Homo sapiens); assay: Agonist activity at human TLR7/8 expressed in human PBMC cells assessed as induction of INF-gamma production by measuring concentration required to induce maximal response incubated for 12 hrs by multiplexed immunoassay; format: cell-based; conditions: filed as agonist; summary of the method: as §1
[7] = biological target: T1, TLR7 and TLR8 (Homo sapiens); assay: Agonist activity at human TLR7/8 expressed in human PBMC cells assessed as induction of MIP-1alpha production by measuring concentration required to induce maximal response incubated for 12 hrs by multiplexed immunoassay; format: cell-based; conditions: filed as agonist; summary of the method: as §1
[8] = biological target: T1, TLR7 and TLR8 (Homo sapiens); assay: Agonist activity at human TLR7/8 expressed in human PBMC cells assessed as induction of IP-10 production by measuring concentration required to induce maximal response incubated for 12 hrs by multiplexed immunoassay; format: cell-based; conditions: filed as agonist; summary of the method: as §1
[9] = biological target: T1, TLR7 and TLR8 (Homo sapiens); assay: Agonist activity at human TLR7/8 expressed in human PBMC cells assessed as induction of IL-12p40 production by measuring concentration required to induce maximal response incubated for 12 hrs by multiplexed immunoassay; format: cell-based; conditions: filed as agonist; summary of the method: as §1
[10] = biological target: T1, TLR7 and TLR8 (Homo sapiens); assay: Agonist activity at human TLR7/8 expressed in human PBMC cells assessed as induction of VEGF secretion incubated for 12 hrs by multiplexed immunoassay; format: cell-based; conditions: filed as agonist; summary of the method: as §1
[11] = system: CT26; assay: Antitumor activity against mouse CT26 cells implanted in BALB/c mouse assessed as tumor growth delay at 25 ug, ip administered once per week and measured every 3 days for 23 days; format: functional, organism-based; conditions: dose 25.0 µg, time 23.0 day
Summary of the method: (§2)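 Subcutaneous CT26 tumours were grown in BALB/c mice, with cells cultured in DMEM/10% FBS. At a mean tumour size of 100 mm³, mice were randomised (n = 5/group). Agonist was given ip once weekly; anti-PD-1 or IgG isotype was given ip at 200 μg twice weekly. Tumour volume (V = 1/2ab²) was measured every 3 days. Mice were euthanised at 2000 mm³.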

[12] = system: CT26; assay: Antitumor activity against mouse CT26 cells implanted in BALB/c mouse assessed as reduction in tumor volume at 25 ug, ip administered once a week in presence of anti-PD-1 antibodies and measured every 3 days for 23 days; format: functional, organism-based; conditions: dose 25.0 µg, time 23.0 day; summary of the method: as §2
[13] = Toxicity in BALB/c mouse implanted with mouse CT26 cells assessed as decrease in body weight at 25 ug, ip administered once a week for 23 days; format: organism-based; conditions: in vivo, 552 h, dose 25 µg, time 23 day
Summary of the method: (§3)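 CT26 subcutaneous tumor-bearing BALB/c mice (n = 5) were treated from 100 mm³ tumor volume. TLR7/8 agonist was given ip once weekly, alone or with anti-PD-1 antibody (200 μg ip, twice weekly). Body weight was tracked over the treatment period and reported as mean ± SEM.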

[14] = Toxicity in BALB/c mouse implanted with mouse CT26 cells assessed as decrease in body weight at 25 ug, ip administered once a week in presence of anti-PD-1 antibodies for 23 days; format: organism-based; conditions: in vivo, 552 h, dose 25 µg, time 23 day; summary of the method: as §3
[15] = system: CT26; assay: Antitumor immunity against mouse CT26 cells implanted in BALB/c mouse assessed as increase in infiltration of CD4+ TH1 cells at 25 ug, ip administered once a week for 23 days by flow cytometry analysis; format: functional, organism-based; conditions: dose 25.0 µg, time 23.0 day
Summary of the method: (§4)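 CT26-bearing BALB/c mice (n = 5) were treated ip once weekly with agonist, alone or with anti-PD-1 (200 μg, twice weekly). Tumours were harvested 23 days after implantation, enzymatically and mechanically dissociated into single cells, and stained for surface markers plus intracellular FoxP3 after fixation/permeabilisation. Cells were gated within CD45⁺ for CD11c⁺ DCs, CD11b⁺F4/80⁺MHCII⁺ (M1), CD206⁺ (M2), CD3/CD4/CD8, and CD4⁺CD25⁺FoxP3⁺ Treg, then analysed by flow cytometry.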

[16] = system: CT26; assay: Antitumor immunity against mouse CT26 cells implanted in BALB/c mouse assessed as increase in infiltration of CD8+ T cytotoxic lymphocytes at 25 ug, ip administered once a week for 23 days by flow cytometry analysis; format: functional, organism-based; conditions: dose 25.0 µg, time 23.0 day; summary of the method: as §4
[17] = system: CT26; assay: Antitumor immunity against mouse CT26 cells implanted in BALB/c mouse assessed as increase in infiltration of CD4+ TH1 cells at 25 ug, ip administered once a week with anti-PD-1 antibody for 23 days by flow cytometry analysis; format: functional, organism-based; conditions: dose 25.0 µg, time 23.0 day; summary of the method: as §4
[18] = system: CT26; assay: Antitumor immunity against mouse CT26 cells implanted in BALB/c mouse assessed as increase in infiltration of CD8+ T cytotoxic lymphocytes at 25 ug, ip administered once a week with anti-PD-1 antibody for 23 days by flow cytometry analysis; format: functional, organism-based; conditions: dose 25.0 µg, time 23.0 day; summary of the method: as §4
[19] = Acute toxicity in BALB/c mouse assessed as mortality at 120 mg/kg, ip administered as single dose; format: organism-based; conditions: in vivo
[20] = Acute toxicity in BALB/c mouse assessed as body weight loss at 60 mg/kg, ip administered as single dose relative to control; format: organism-based; conditions: in vivo
[21] = Acute toxicity in BALB/c mouse assessed as white discharge from eyes at 15 to 80 mg/kg, ip administered as single dose; format: organism-based; conditions: in vivo, dose 15-80 mg/kg
[22] = Acute toxicity in BALB/c mouse assessed as mild diarrhea at 15 to 80 mg/kg, ip administered as single dose; format: organism-based; conditions: in vivo, dose 15-80 mg/kg
[23] = Acute toxicity in BALB/c mouse assessed as maximum tolerated dose; conditions: in vivo
[24] = Acute toxicity in BALB/c mouse assessed as decrease in locomotor activity at 15 to 80 mg/kg, ip administered as single dose; format: organism-based; conditions: in vivo, dose 15-80 mg/kg
[25] = Subacute toxicity in BALB/c mouse assessed as body weight loss at 1.12 g, ip administered as single dose; format: organism-based; conditions: in vivo
Summary of the method: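 Subacute study in BALB/c mice, with treated and control groups. Body weight was recorded every day. Spleens were weighed and photographed, and tissues were examined by H&E staining.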

[26] = Subacute toxicity in BALB/c mouse assessed as splenomegaly at 15 mg/kg, ip administered as single dose; format: organism-based; conditions: in vivo
Summary of the method: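 Subacute toxicity study in BALB/c mice given ip TLR7/8 agonist. Spleens from treated and control groups were weighed and photographed. Body weight was recorded every day.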

[27] = biological target: T1, TLR7 and TLR8 (Homo sapiens); assay: Agonist activity at human TLR7/8 expressed in human PBMC cells assessed as induction of MCP-1 production by measuring concentration required to induce maximal response incubated for 12 hrs by multiplexed immunoassay; format: cell-based; conditions: filed as agonist; summary of the method: as §1
[28] = biological target: T1, TLR7 and TLR8 (Homo sapiens); assay: Agonist activity at human TLR7/8 expressed in human PBMC cells assessed as induction of G-CSF production by measuring concentration required to induce maximal response incubated for 12 hrs by multiplexed immunoassay; format: cell-based; conditions: filed as agonist; summary of the method: as §1
[29] = system: CT26; assay: Antitumor immunity against mouse CT26 cells implanted in BALB/c mouse assessed as increase in Teff/Treg ratio at 25 ug, ip administered once a week for 23 days by flow cytometry analysis; format: functional, organism-based; conditions: dose 25.0 µg, time 23.0 day; summary of the method: as §4
[30] = system: CT26; assay: Antitumor immunity against mouse CT26 cells implanted in BALB/c mouse assessed as increase in Teff/Treg ratio at 25 ug, ip administered once a week with anti-PD-1 antibody for 23 days by flow cytometry analysis; format: functional, organism-based; conditions: dose 25.0 µg, time 23.0 day; summary of the method: as §4
[31] = Acute toxicity in BALB/c mouse assessed as body weight regain at 60 mg/kg, ip administered as single dose measured after 3 days; format: organism-based; conditions: in vivo, 72 h, time 3 day
[32] = Acute toxicity in BALB/c mouse assessed as decrease in locomotor activity at 15 to 80 mg/kg, ip administered as single dose measured after 24 hrs; format: organism-based; conditions: in vivo, dose 15-80 mg/kg
[33] = Acute toxicity in BALB/c mouse assessed as mild diarrhea at 15 to 80 mg/kg, ip administered as single dose measured after 24 hrs; format: organism-based; conditions: in vivo, dose 15-80 mg/kg
[34] = Acute toxicity in BALB/c mouse assessed as white discharge from eyes at 15 to 80 mg/kg, ip administered as single dose measured after 24 hrs; format: organism-based; conditions: in vivo, dose 15-80 mg/kg

Compound: CCOCc1nc2c(N)nc3ccccc3c2n1CC(C)(C)O [RESIQUIMOD]
- ECmax [1]: 2 µg/mL
- ECmax [2]: 2 µg/mL
- ECmax [3]: 2 µg/mL
- ECmax [4]: 2 µg/mL
- ECmax [5]: 2 µg/mL
- ECmax [6]: 2 µg/mL
- ECmax [7]: 2 µg/mL
- ECmax [8]: 2 µg/mL
- ECmax [9]: 2 µg/mL
- Activity [10]: Active
- Activity [11]: Active
- Activity [12]: Active
- Activity [13]: Non-Toxic
- Activity [14]: Non-Toxic
- Activity [15]: Active
- Activity [16]: Active
- Activity [17]: Active
- Activity [18]: Active
- Activity [19]: Toxic
- Activity [20]: 8.7%
- Activity [21]: Toxic
- Activity [22]: Toxic
- MTD [23]: 80 mg/kg
- Activity [24]: Toxic
- Activity [25]: Toxic
- Activity [26]: Toxic
- ECmax [27]: 2 µg/mL
- ECmax [28]: 2 µg/mL
- Activity [29]: Active
- Activity [30]: Active
- Activity [31]: Non-Toxic
- Activity [32]: Non-Toxic
- Activity [33]: Non-Toxic
- Activity [34]: Non-Toxic
